The source of these data is ChEMBL document CHEMBL1129289, “Dibenzoxepinone hydroxylamines and hydroxamic acids: dual inhibitors of cyclooxygenase and 5-lipoxygenase with potent topical antiinflammatory activity” (J Med Chem, 1996).

What all share (assay type): functional
Test [1] deals with T1, Polyunsaturated fatty acid 5-lipoxygenase (Rattus norvegicus, UniProt P12527).
T1 sequence (P12527 whole entry): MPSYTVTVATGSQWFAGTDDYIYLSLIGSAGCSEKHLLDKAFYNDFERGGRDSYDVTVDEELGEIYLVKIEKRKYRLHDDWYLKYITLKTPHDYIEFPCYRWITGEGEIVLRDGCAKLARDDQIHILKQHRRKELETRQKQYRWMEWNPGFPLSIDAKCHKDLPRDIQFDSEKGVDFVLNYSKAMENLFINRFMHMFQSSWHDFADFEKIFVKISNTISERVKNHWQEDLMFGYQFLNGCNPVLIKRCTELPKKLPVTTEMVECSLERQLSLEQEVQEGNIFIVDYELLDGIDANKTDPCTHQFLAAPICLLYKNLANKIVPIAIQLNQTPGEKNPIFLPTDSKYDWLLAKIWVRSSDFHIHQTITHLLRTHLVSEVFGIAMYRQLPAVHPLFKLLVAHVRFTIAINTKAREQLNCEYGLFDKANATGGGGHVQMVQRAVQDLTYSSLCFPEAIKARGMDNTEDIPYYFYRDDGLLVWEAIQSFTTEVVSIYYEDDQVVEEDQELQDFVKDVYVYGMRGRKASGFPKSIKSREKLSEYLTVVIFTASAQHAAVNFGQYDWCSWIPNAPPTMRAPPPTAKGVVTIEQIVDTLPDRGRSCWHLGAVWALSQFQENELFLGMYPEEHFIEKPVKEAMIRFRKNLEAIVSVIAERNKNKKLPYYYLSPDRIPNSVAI
The experiment in a line: (§1) Inhibition of 5-lipoxygenase by measuring 5-HETE levels in RBL-1 cell-free supernatant. The method, boiled down: (§2)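 Cell-free rat basophilic leukemia (RBL-1) supernatant, 150 µg protein per tube, in duplicate. Buffer: 35 mM NaH₂PO₄ pH 7.0, 5 µM ATP, 50 µM CaCl₂, 10 µM arachidonic acid. Compounds from DMSO stocks. Run at 37 °C for 10 min and stopped with citric acid. 5-HETE measured by radioimmunoassay against a standard curve. Percent change from control; some values given at 50 µM.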

Test [2] concerns Mus musculus. Description: Change in arachidonic acid induced oedema in mouse ear. The procedure, abridged:
(§3)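 Male CFW Swiss Webster mice, n=6. Compound or vehicle (3:7 propylene glycol:ethanol) applied topically to the right ear, 10 µL each to outer and inner surface. After 30 min, arachidonic acid 4 mg/20 µL on the right ear and vehicle on the left.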

Test [3] concerns Mus musculus. The experiment in a line: Inhibition of arachidonic acid oedema in mouse ear. The method, boiled down:
as §3

In test [4] the target is T2, Polyunsaturated fatty acid 5-lipoxygenase (Rattus norvegicus) (UniProt P12527).
T2 sequence (whole entry): T1 sequence (P12527 whole entry)
Described as §1. The following applies: concentration not given here. The method, boiled down:
as §2

For orientation: IC50 means the point on the concentration scale where inhibition reaches its midpoint. A high value points to a need for much substance. The term inhibition denotes the relative decrease from the control value, in per cent. A high value points to a response far below the control.

The compound `CCN(O)CCc1ccc2c(c1)C(=O)c1ccccc1CO2` displayed an IC50 in test [1] of 480 nM. In addition, the Change with Mus musculus [2] is reported as -50%. As to `O=C(CCCCCCCCc1ccccc1)NO`, in test [1], it took 480 nM to reach half-maximal inhibition (IC50). In the test on Mus musculus [3], the ED50 is given as 2.56 mg ear-1. In turn, `O=C1c2ccccc2COc2ccc(CCC(=O)N(O)C3CCCCC3)cc21` came in with an IC50 in test [1] of 2000 nM. In addition, the Change with Mus musculus [2] is on record as -14%. In turn, `CC(Cc1ccc(O)c(O)c1)C(C)Cc1ccc(O)c(O)c1` (configuration not stated) [NORDIHYDROGUAIARETIC ACID] displayed an ED50 with Mus musculus [3] of 3.1 mg ear-1. For `CC(C)N(O)CCc1ccc2c(c1)C(=O)c1ccccc1CO2`, in test [1], inhibition was half-maximal at 130 nM (IC50). Moreover, in the test with Mus musculus [2], the Change was -47%.

In turn, `O=C(O)Cc1ccc2c(c1)C(=O)c1ccccc1CO2` [ISOXEPAC] displayed an inhibition in test [4] of 1.5%. In addition, the ED50 in the test with Mus musculus [3] is 55 mg ear-1.

In test [4], `CCN(O)C(=O)C(C)c1ccc2c(c1)C(=O)c1ccccc1CO2` (configuration not stated) displayed an inhibition of 94%. Also, the Change in the test with Mus musculus [2] is given as -38%. On to `CN(O)C(=O)CCc1ccc2c(c1)C(=O)c1ccccc1CO2`, for which, in test [1], it took 10 nM to reach half-maximal inhibition (IC50). In addition, the ED50 in the test with Mus musculus [3] is given as 0.69 mg ear-1. In the test on Mus musculus [2], the Change is reported as -66%. In turn, `CN(O)C(=O)Cc1ccc2c(c1)C(=O)c1ccccc1CO2` came in with an IC50 in test [1] of 1190 nM. Further, the Change in the test with Mus musculus [2] is -63%. On the same counts, the results for `CN(O)CCCc1ccc2c(c1)C(=O)c1ccccc1CO2` are 620 nM and -53%.

Turning to `CN(O)CCc1ccc2c(c1)C(=O)c1ccccc1CO2`, the Change in the test on Mus musculus [2] is -46%. `CCN(O)C(=O)CCc1ccc2c(c1)C(=O)c1ccccc1CO2`: half-maximal inhibition in test [1] (IC50) was put at 150 nM. Moreover, the Change in the test on Mus musculus [2] is reported as -55%.

`CCN(O)CCc1ccc2c(c1)Cc1ccccc1CO2` showed an IC50 in test [1] of 320 nM. For the same compound, the Change in the test on Mus musculus [2] is -50%. The like results for `CCN(O)CCc1ccc2c(c1)C(O)c1ccccc1CO2` (configuration not stated) were, in that order, 450 nM and -47%. In turn, `COc1ccc2c(c1)c(CC(=O)O)c(C)n2C(=O)c1ccc(Cl)cc1` [INDOMETHACIN] had an ED50 in the test with Mus musculus [3] of 1.63 mg ear-1. Compound `CON(C)C(=O)CCc1ccc2c(c1)C(=O)c1ccccc1CO2` had an IC50 in test [1] above 50000 nM. The Change with Mus musculus [2] was -41%. On the same counts, the results for `CCN(O)C(=O)Cc1ccc2c(c1)C(=O)c1ccccc1CO2` are 580 nM and -52%. `O=C1c2ccccc2COc2ccc(CC(=O)N(O)C3CCCCC3)cc21` came in with an IC50 in test [1] of 670 nM. Further, in the test on Mus musculus [2], the Change is on record as -29%. On to `CC(C)N(O)C(=O)CCc1ccc2c(c1)C(=O)c1ccccc1CO2`, for which the IC50 in test [1] amounted to 580 nM. In addition, the Change in the test with Mus musculus [2] is -63%. `CN(O)C(=O)CCc1ccc2c(c1)Cc1ccccc1CO2` came in with an IC50 in test [1] of 20 nM. The same compound had an ED50 in the test on Mus musculus [3] of 0.7 mg ear-1. Moreover, the Change with Mus musculus [2] is -67%. The compound `CC(C(=O)N(C)O)c1ccc2c(c1)C(=O)c1ccccc1CO2` (configuration not stated) registered an IC50 in test [1] of 1300 nM. The Change in the test on Mus musculus [2] is recorded as -44%.

In test [1], `O=C(Cc1ccc2c(c1)C(=O)c1ccccc1CO2)NO` had an IC50 of 9000 nM. The Change with Mus musculus [2] is -19%. For `CC(C)Cc1ccc(C(C)C(=O)O)cc1` (configuration not stated) [IBUPROFEN], the Change with Mus musculus [3] is recorded as -11%.

For `CN(O)C(=O)C(C)(C)Cc1ccc2c(c1)C(=O)c1ccccc1CO2`, 660 nM corresponded to half-maximal inhibition in test [1] (IC50). Further, the Change in the test on Mus musculus [2] turned out to be 29%. In the case of `CC(=O)N(O)CCc1ccc2c(c1)C(=O)c1ccccc1CO2`, the IC50 in test [1] worked out at 190 nM. Besides, the Change in the test with Mus musculus [2] was -61%. On the same counts, the results for `CC(C)N(O)C(=O)Cc1ccc2c(c1)C(=O)c1ccccc1CO2` are 1230 nM and -52%.

`CC(=O)N(O)Cc1ccc2c(c1)C(=O)c1ccccc1CO2` registered an IC50 in test [1] of 210 nM. Moreover, in the test on Mus musculus [2], the Change was -47%.
